Measured values as given in publication PMC9884087 (Journal of Medicinal Chemistry, 2023).

Columns and labels:
TcCYP51 = TcCYP51 (Trypanosoma cruzi, UniProt Q7Z1V1); experiment: Fluorescence-based Trypanosoma cruzi CYP51 inhibition assay; format: biochemical; conditions: concentrations up to and including 100 μM
[1] = Mouse pharmacokinetic study; format: in vivo; conditions: for clearance: female, Balb/c, mouse, plasma, iv
In short: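 Female Balb/c mice received test compound i.v. plus p.o., either 1 and 50 mg/kg or 2 and 12.5 mg/kg (n = 3 mice per route). Some arms were pretreated with 1-aminobenzotriazole (50 mg/kg p.o., 2 h before dosing) as a cytochrome P450 inhibitor; others had none. Blood concentration–time profiles were obtained.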

Mouse cassette dosing PK = format: in vivo; conditions: male, ICR, plasma, iv, 0.1 mg/kg
[2] = Mouse preliminary tolerability study; format: in vivo
In short: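 Dosing was oral, twice daily, for 5 days. Recorded: mortality, clinical observations (e.g. temperature to touch, posture, gait, activity), body weight and weight gain, food consumption, and gross pathology.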

[3] = test system: T. cruzi strain (CL Brener); experiment: In vivo efficacy, bioluminescent acute T. cruzi infection in BALB/c mice; design: species or system Trypanosoma cruzi; conditions: 50 mg/kg BID p.o. 5 days
In short: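 Female BALB/c mice, 7–8 weeks old, housed specific-pathogen-free, infected i.p. with 1 × 10³ CL Brener trypomastigotes from SCID mouse blood. The parasites constitutively express the red-shifted luciferase PpyRE9h. From day 14 post-infection (acute peak), mice (n = 3) received test compound orally at 50 mg/kg twice daily for 5 days. Parasite burden was tracked by in vivo bioluminescence imaging against untreated controls through day 18, with animals observed for adverse effects.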

[4] = test system: panel of 35 known-liability targets including GPCRs and ion channels; experiment: Known-liability off-target panel; conditions: 300 kinases at 1 μM and 35 known-liability targets at 10 μM
[5] = single p.o. dose 50 mg/kg, no ABT, 50 mg/kg

Chain of TcCYP51 (Q7Z1V1 whole entry): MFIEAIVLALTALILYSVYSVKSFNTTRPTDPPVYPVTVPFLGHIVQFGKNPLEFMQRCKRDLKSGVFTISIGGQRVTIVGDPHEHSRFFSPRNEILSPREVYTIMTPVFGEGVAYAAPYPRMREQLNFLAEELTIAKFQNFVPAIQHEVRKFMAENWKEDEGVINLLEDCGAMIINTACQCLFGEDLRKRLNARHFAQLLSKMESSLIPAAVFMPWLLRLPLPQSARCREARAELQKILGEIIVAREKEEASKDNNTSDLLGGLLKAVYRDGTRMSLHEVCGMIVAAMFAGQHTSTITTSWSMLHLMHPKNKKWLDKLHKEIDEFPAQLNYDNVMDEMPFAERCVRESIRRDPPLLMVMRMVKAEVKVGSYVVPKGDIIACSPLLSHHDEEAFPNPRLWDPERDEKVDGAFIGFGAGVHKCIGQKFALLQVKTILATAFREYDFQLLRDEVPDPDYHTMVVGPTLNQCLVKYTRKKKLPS

Row | TcCYP51 inhibitory activity (TcCYP51) | Compound | clearance ([1]; 2 mg/kg) | tolerability (single p.o. dose) ([1]; single dose 12.5 mg/kg p.o. with ABT 50 mg/kg p.o. 2 h prior) | tolerability (single p.o. dose) ([1]; single dose 12.5 mg/kg p.o. with ABT 50 mg/kg p.o. 2 h prior, listed as 85 + ABT) | tolerability (single p.o. dose) [1, 5] | clearance (Mouse cassette dosing PK) | no-observed-adverse-effect-level (NOAEL) ([2]; BID p.o. 5 days, female mice) | multiday tolerability observations ([2]; female Balb/c mice, 10, 50, 100 mg/kg/dose BID p.o. up to 5 days, 1 animal/group) | adverse effects during treatment of infected mice [3] | off-target activity [4] | clearance ([1]; 1 mg/kg) | tolerability (5 days BID p.o.) ([2]; healthy mice, 10, 50, 100 mg/kg BID p.o., 5 days)
1 | no inhibitory activity | Fc1ccc(C2CCN(c3nc(-c4ccccn4)nc4ccccc34)C2)cc1 (stereo not shown) [Compound 83, 4-[3-(4-Fluorophenyl)pyrrolidin-1-yl]-2-(pyridin-2-yl)quinazoline] | – | – | – | – | – | – | – | – | – | – | –
2 | – | c1ccc(-c2nc(N3CCC(c4ccccn4)C3)c3ccccc3n2)nc1 (stereo not shown) [Compound 85, 2-(pyridin-2-yl)-4-(3-(pyridin-2-yl)pyrrolidin-1-yl)quinazoline] | 4.9 mL/min/kg | adverse tolerability events were observed after the single dose | poor | no adverse issues were noted | 38.5 mL/min/kg | 100 mg/kg/dose (BID) | well tolerated | no adverse effects were observed | – | – | –
3 | – | CC(C)(Nc1nc(-c2ccccn2)nc2ccccc12)c1ccccn1 [Compound 54, 2-(Pyridin-2-yl)-N-(2-(pyridin-2-yl)propan-2-yl)quinazolin-4-amine] | – | – | – | No adverse reactions or compound-related side effects were observed | – | – | – | – | no known off-target activity with the exception of 5HT-1A antagonism | 12.4 mL/min/kg | poor
